Laboratory results as given in publication PMC9352169 (ACS Omega, 2022).
Where “and” joins values, the source holds several entries; their conditions need not be identical. Equal values may be shown once.

Assays:
[1] = Substitution kinetics of chlorides by L-methionine; assay type: physicochemical; conditions: Nu = L-Met, 35 °C, pH 7.2; for k2^1st × 10^1: first step; for k1^2nd × 10^4: second step (ring closure)
Outline: (§1)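 Chloride substitution was followed by UV-vis under pseudo-first-order conditions: complex 50 μM with the nucleophile in ≥20-fold excess, in 5 mM Tris–HCl/50 mM NaCl, pH 7.2. Complex stocks were 5 mM in 5% DMF. Runs spanned 25–55 °C at 10 °C intervals, and the Tu trace was taken at 524 nm. Rate constants came from kobs vs [nucleophile] plots, with activation parameters from temperature dependence.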

zebrafish embryos [2] = assay: Zebrafish embryo acute toxicology; assay type: in vivo, Danio rerio; conditions: for drop of survival rate when the concentration increased from 15 to 90 μM / morphological changes in zebrafish embryos / LC50: 96 hpf; for morphological changes in zebrafish embryos: even at 90 M (printed); for LC50: zebrafish embryos
normal Vero cell line = assay: MTT cytotoxicity assay, Vero; assay type: cell-based; conditions: read-out: IC50 normal Vero, 24 h incubation, n = 3
Outline: (§2)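 MTT viability assay. Vero cells were grown in MEM and MCF-7 cells in DMEM, both with 10% FBS and penicillin/streptomycin, at 37 °C and 5% CO2. Cells were exposed 24 h to test complex at 2, 4, 8, 16, 32 and 64 (DMSO stock). Viability was expressed relative to untreated control and IC50 computed. Values are mean ± SD of three independent experiments. SI = IC50 Vero / IC50 MCF-7.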

CT-DNA = CT-DNA UV-vis absorption titration; assay type: binding, calf; conditions: Van't Hoff equation ΔG = −RT lnKb
Outline: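 UV-vis titration of test complex (14 μM) with CT-DNA (0–90 μM) in 5 mM Tris–HCl/50 mM NaCl, pH 7.2. Complex came from a 5 mM DMSO stock diluted in buffer, and samples were equilibrated about 14 h at 37 °C. The binding constant came from absorbance changes, and ΔG from it.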

BSA = BSA (Bos taurus, UniProt P02769); assay: BSA fluorescence quenching titration; assay type: binding, bovine; conditions: for Ksv × 10^–5: BSA 1.08 μM; for Ksv × 10^–5 / Decrease in initial BSA fluorescence: λem = 348 nm; for kq × 10^–13: BSA quenching; for KF × 10^–5 / n (number of binding sites): BSA, Scatchard; for Decrease in initial BSA fluorescence: pH 7.2
Outline: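 Complex stocks were 5 mM in DMSO, diluted in buffer, and samples were incubated about 14 h at 37 °C before reading. Emission was read at 348 nm and checked for inner-filter effects by UV-vis. Data were fitted by Stern–Volmer and Scatchard analysis.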

supercoiled pcDNA = assay: Photoinduced pcDNA cleavage; assay type: biochemical; conditions: 250 μM complex + 0.1 μM pcDNA
[3] = Substitution kinetics of chlorides by thiourea; assay type: physicochemical; conditions: Nu = Tu, 35 °C; for k2^1st × 10^1: first step; for k2^1st × 10^1 / k2^2nd × 10^2: pH 7.2; for k–1^2nd × 10^5: second step back reaction; for k2^2nd × 10^2: second step
Outline: as §1

[4] = system: guanosine-5′-monophosphate, 5′-GMP; assay: Substitution kinetics of chlorides by guanosine-5′-monophosphate; assay type: physicochemical; conditions: Nu = 5′-GMP, 35 °C; for k2^1st × 10^1: first step; for k2^1st × 10^1 / k2^2nd × 10^2: pH 7.2; for k–1^2nd × 10^5: second step back reaction; for k2^2nd × 10^2: second step
Outline: as §1

EtBr + CT-DNA adduct = assay: Fluorescence EtBr exchange titration on CT-DNA; assay type: binding, calf; conditions: for n (number of binding sites) / KF × 10^–4 (Scatchard binding constant) / Kapp × 10^–6 (apparent binding constant) / Ksv × 10^–4 (Stern–Volmer quenching constant) / kq × 10^–12 (bimolecular quenching rate constant): EtBr exchange; for n (number of binding sites): Scatchard; for KF × 10^–4 (Scatchard binding constant) / Kapp × 10^–6 (apparent binding constant) / Ksv × 10^–4 (Stern–Volmer quenching constant) / kq × 10^–12 (bimolecular quenching rate constant) / Decrease in initial EtBr+CT-DNA fluorescence: pH 7.2; for Decrease in initial EtBr+CT-DNA fluorescence: λem = 596 nm, λex = 510 nm
Outline: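 Competitive EtBr displacement used EtBr 20.0 μM and CT-DNA 20.0 μM with test complex added at 0–150 μM, in 5 mM Tris/50 mM NaCl, pH 7.2. Samples were equilibrated about 14 h at 37 °C. Emission was 596 nm (excitation 510 nm), with inner-filter check. Data were analysed as Stern–Volmer Io/I vs [Q] and Scatchard log[(Io–I)/I] vs log[Q].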

[5] = system: human breast adenocarcinoma, MCF-7 cell line; assay: MTT cytotoxicity assay, MCF-7; assay type: cell-based; conditions: for SI (IC50 of Vero cell line/IC50 of MCF-7 cell line): Vero vs MCF-7; for IC50: read-out: IC50 breast cancer MCF-7, MTT, 24 h incubation, n = 3
Outline: as §2

zebrafish embryos [6] = conditions: cited from earlier work

Chain of BSA (P02769 25-607): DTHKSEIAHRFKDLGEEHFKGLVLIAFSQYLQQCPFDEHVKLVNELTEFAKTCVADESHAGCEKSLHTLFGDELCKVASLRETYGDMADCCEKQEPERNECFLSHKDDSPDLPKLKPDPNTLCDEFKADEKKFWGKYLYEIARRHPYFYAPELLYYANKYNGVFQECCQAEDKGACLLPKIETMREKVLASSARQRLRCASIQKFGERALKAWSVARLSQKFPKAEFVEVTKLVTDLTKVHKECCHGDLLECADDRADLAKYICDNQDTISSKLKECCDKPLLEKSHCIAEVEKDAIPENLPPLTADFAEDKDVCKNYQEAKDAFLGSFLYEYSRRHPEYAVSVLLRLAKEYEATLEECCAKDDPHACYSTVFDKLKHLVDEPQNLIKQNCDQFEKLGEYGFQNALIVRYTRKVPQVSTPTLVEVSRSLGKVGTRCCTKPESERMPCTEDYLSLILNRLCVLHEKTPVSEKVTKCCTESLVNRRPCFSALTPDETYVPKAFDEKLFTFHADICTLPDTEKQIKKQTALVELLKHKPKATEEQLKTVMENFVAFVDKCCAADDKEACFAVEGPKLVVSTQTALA

Molecule | k2^1st × 10^1 [1] [M^–1 s^–1] | k1^2nd × 10^4 [1] | morphological changes in zebrafish embryos (zebrafish embryos [2]) | LC50 (zebrafish embryos [2]) [µM] | IC50 (normal Vero cell line) [µM] | ΔG of binding with CT-DNA (CT-DNA) [kJ mol^–1] | experimental ΔG of binding with BSA (BSA) [kJ mol^–1] | Ksv × 10^–5 (BSA) [M^–1] | kq × 10^–13 (BSA) [M^–1 s^–1] | KF × 10^–5 (BSA) [M^–1] | n (number of binding sites) (BSA) | Decrease in initial BSA fluorescence (BSA) | % of NC (pcDNA cleavage) (supercoiled pcDNA) [%] | k2^1st × 10^1 [3] [M^–1 s^–1] | k–1^2nd × 10^5 [3] [s^–1] | k2^2nd × 10^2 [3] [M^–1 s^–1] | k2^1st × 10^1 [4] [M^–1 s^–1] | k–1^2nd × 10^5 [4] [s^–1] | k2^2nd × 10^2 [4] [M^–1 s^–1] | SI (IC50 of Vero cell line/IC50 of MCF-7 cell line) [5] | also measured
[Cl-].[Cl-].[Pt+2].[Ru+2].c1ccc(-c2nccnc2-c2ccccn2)nc1.c1cnc2c(c1)ccc1cccnc12.c1cnc2c(c1)ccc1cccnc12 [C1, [(1,10-phenanthroline)2Ru(II)(μ-2,3-bis(2-pyridyl)pyrazine)Pt(II)dichloride]^2+] | 0.75 ± 0.11 | 0.37 ± 0.08 ^a s^–1 | did not induce any significant morphological changes | 65.2 ± 1 | 19.3 ± 2.1 | −30 ± 3 | −31.02 | 1.84 ± 0.08 | 1.84 ± 0.16 | 0.47 ± 0.06 | 0.84 ± 0.03 | up to 20% | ~24 | 1.45 ± 0.15 | 1.04 ± 0.04 | 2.73 ± 0.10 | 0.34 ± 0.09 | 0.20 ± 0.02 | 0.75 ± 0.04 | 2.12 | drop of survival rate when the concentration increased from 15 to 90 μM (zebrafish embryos [2]): 50%; n (number of binding sites) (EtBr + CT-DNA adduct): 0.99 ± 0.04; KF × 10^–4 (Scatchard binding constant) (EtBr + CT-DNA adduct): 1.00 ± 0.05 M^–1; Kapp × 10^–6 (apparent binding constant) (EtBr + CT-DNA adduct): 3.33 ± 0.11 M^–1; Ksv × 10^–4 (Stern–Volmer quenching constant) (EtBr + CT-DNA adduct): 1.59 ± 0.07 M^–1; kq × 10^–12 (bimolecular quenching rate constant) (EtBr + CT-DNA adduct): 0.69 ± 0.19 M^–1 s^–1; Decrease in initial EtBr+CT-DNA fluorescence (EtBr + CT-DNA adduct): up to 19%; IC50 [5]: 9.1 ± 1.5 µM
[Cl-].[Cl-].[Pt+2].[Ru+2].c1ccc(-c2nc3ccccc3nc2-c2ccccn2)nc1.c1cnc2c(c1)ccc1cccnc12.c1cnc2c(c1)ccc1cccnc12 [C2, [(1,10-phenanthroline)2Ru(II)(μ-2,3-bis(2-pyridyl)quinoxaline)Pt(II)dichloride]^2+] | 1.75 ± 0.18 | 1.02 ± 0.15 ^a s^–1 | did not induce any significant morphological changes | 96.3 ± 1.4 | 17.5 ± 1.9 | −35 ± 2 | −31.55 | 2.26 ± 0.15 | 2.26 ± 0.24 | 1.16 ± 0.10 | 1.00 ± 0.05 | ≤ 17% | ~18 | 4.26 ± 0.21 | 4.35 ± 0.09 | 8.65 ± 0.15 | 0.96 ± 0.13 | 0.84 ± 0.04 | 1.48 ± 0.08 | 4.38 | n (number of binding sites) (EtBr + CT-DNA adduct): 0.99 ± 0.05; KF × 10^–4 (Scatchard binding constant) (EtBr + CT-DNA adduct): 1.98 ± 0.11 M^–1; Kapp × 10^–6 (apparent binding constant) (EtBr + CT-DNA adduct): 6.25 ± 0.17 M^–1; Ksv × 10^–4 (Stern–Volmer quenching constant) (EtBr + CT-DNA adduct): 2.83 ± 0.13 M^–1; kq × 10^–12 (bimolecular quenching rate constant) (EtBr + CT-DNA adduct): 1.23 ± 0.24 M^–1 s^–1; Decrease in initial EtBr+CT-DNA fluorescence (EtBr + CT-DNA adduct): ≤ 23%; IC50 [5]: 4 ± 1.1 µM
[Cl-].[Cl-].[Pt+2].[Ru+2].c1ccc(-c2nc3cc4ccccc4cc3nc2-c2ccccn2)nc1.c1cnc2c(c1)ccc1cccnc12.c1cnc2c(c1)ccc1cccnc12 [C3, [(1,10-phenanthroline)2Ru(II)(μ-2,3-bis(2-pyridyl)benzo[g]quinoxaline)Pt(II)dichloride]^2+] | 3.10 ± 0.26 | 2.08 ± 0.33 ^a s^–1 | did not induce any significant morphological changes | 149 | 16.2 ± 1.7 | −36 ± 3 | −31.97 | 2.65 ± 0.22 | 2.65 ± 0.33 | 6.64 ± 0.17 | 1.01 ± 0.07 | ≤ 10% | 17 | 7.57 ± 0.29 | 10.99 ± 0.13 | 14.53 ± 0.22 | 1.39 ± 0.15 | 2.22 ± 0.04 | 2.20 ± 0.10 | 5.55 and 5.23 | % of survival rate (zebrafish embryos [2]; 15 μM, 96 h): 86.7%; embryos abnormal, difficulty growing into juvenile zebrafish (zebrafish embryos [2]; 45 μM or higher concentration): about 25%; % of survival rate (zebrafish embryos [2]; 90 μM, 96 h): 56.7%; drop of survival rate when the concentration increased from 15 to 90 μM (zebrafish embryos [2]): 30%; n (number of binding sites) (EtBr + CT-DNA adduct): 1.00 ± 0.07; KF × 10^–4 (Scatchard binding constant) (EtBr + CT-DNA adduct): 3.96 ± 0.17 M^–1; Kapp × 10^–6 (apparent binding constant) (EtBr + CT-DNA adduct): 8.00 ± 0.23 M^–1; Ksv × 10^–4 (Stern–Volmer quenching constant) (EtBr + CT-DNA adduct): 3.92 ± 0.19 M^–1; kq × 10^–12 (bimolecular quenching rate constant) (EtBr + CT-DNA adduct): 1.70 ± 0.31 M^–1 s^–1; Decrease in initial EtBr+CT-DNA fluorescence (EtBr + CT-DNA adduct): ≤ 37%; IC50 [5]: 3.1 ± 0.8 µM
cis-[Pt(NH3)2Cl2] [cisplatin, reference compound] |  |  | did not induce any significant morphological changes | 181 |  |  |  |  |  |  |  |  |  |  |  |  |  |  |  | 4.02 | % of survival rate (zebrafish embryos [2]; 15 μM, 96 h): over 90%; % of hatching rate (zebrafish embryos [2]; 90 μM, 96 h): about 6.7%; % of survival rate (zebrafish embryos [2]; 90 μM, 96 h): 60%; lethality in zebrafish (zebrafish embryos [6]; 400 μM): lethal outcome; toxicity in developing zebrafish embryos (zebrafish embryos [6]; under 15 μM, delayed hatching up to 120 hpf): nontoxic
